In PubChem BioAssay:
Inconclusive results are not listed.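 Rule for the calls, unless noted: active = RAM network inhibition above 8.4% in each of two replicates, 3 SD over the compound average; inconclusive = above 8.4% inhibition in only one replicate; inactive = 8.4% inhibition or less in each replicate.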

Columns and labels:
[1] = S. cerevisiae growth inhibition in permissive medium (OD615), pilot counter-assay for S. cerevisiae lifespan shortening project, permissive growth control (AID 705;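 active = growth inhibition above 25% in both replicates, a cutoff set 3 SD above the mean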); conditions: OD615, 24 h, at 10 µM, active compounds read high
Method in brief: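 System: S. cerevisiae with engineered DeaD lifespan system. Medium: SC raffinose/galactose permissive medium. Doses: single compound dose of 10 µM, 0.25% DMSO final. Schedule: 24 h exposure, 30 °C. Measured by: OD615 turbidity read. Read-out: growth inhibition.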

[2] = S. cerevisiae growth inhibition in restrictive medium, OD615, pilot screen, restrictive growth control, yeast lifespan reduction project (AID 706;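 active = growth inhibition above a set limit, 3 SD over mean compound inhibition, in both replicates, cut at about 43% in these data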;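 note: modified DeaD lifespan yeast strain shifted to restrictive glucose medium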); conditions: OD615, 48 h, at 10 µM, active compounds read high
Method in brief: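 Assay system – genetically modified Saccharomyces cerevisiae, DeaD replicative lifespan assay strain · Medium – CSMM-D glucose medium · Doses – 10 µM compound, 0.25% DMSO · Times – 4 h pre-incubation, 48 h exposure at 30 °C · Signal – optical density at 615 nm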

[3] = doxorubicin toxicity protection in MRP-1 cells – H69AR cells, CellTiter-Glo, duplicate, MRP-1 activator project, pilot screen (AID 807;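 active = viability increase at or above a cutoff of the median across tested compounds plus 3 SD, cut at about 8.5% in these data, passing the limit was not always enough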;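 note: compound pretreatment 18-22 h then 72 h combined with doxorubicin; 0% = doxorubicin alone and 100% = vehicle without doxorubicin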); conditions: H69AR viability with doxorubicin, CellTiter-Glo luminescence; at 10 µM; active compounds read high
[4] = viability of HCT116 without oncogenic beta-catenin – human colon tumor cells, pilot screen (AID 823;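 active = cell viability at or below a set limit in both duplicate runs, the limit being the all-compound median minus 4 SD, cut at about 23% in these data, passing the limit was not always enough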;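 note: 0% = wells killed by 20 µM Hyamine and 100% = untreated DMSO cell wells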); conditions: HCT116 beta-catenin knockout viability, CellTiter-Glo, 60 h; at 10 µM; active compounds read low
[5] = viability of PTEN-null HCT116 cells – cell-based, HCT116 clonal line, CellTiter-Glo, pilot screen (AID 824;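 active = viability at or below 27.92% in each of two runs, the all-compound median minus 4 SD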;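 note: 0% = 20 µM Hyamine control and 100% = vehicle cell control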); conditions: HCT116 PTEN-deleted viability, 60 h, at 10 µM, active compounds read low
[6] = RAM pathway blockade in budding yeast – dse1pr::URA3 reporter, 5-FOA selection, pilot screen (AID 869;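 active = inhibition over a set limit, the all-compound mean plus 3 SD, in both replicate runs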;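 note: 0% = DMSO wells with no growth and 100% = 10 µM 1-NA-PP1 with full growth; RAM network block rescues cells from 5-FOA so hits raise OD615 growth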); conditions: S. cerevisiae dse1pr::URA3 5-FOA growth, OD615, 2 d; at 10 µM; active compounds read high; strain carries analog-sensitive mutant Cbk1 kinase
[7] = RAM signaling pathway blockade in yeast – S. cerevisiae, Pdr1DBD-CYC8 efflux-inhibited sensitized strain, primary screen (AID 1298);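 note: 0% = DMSO untreated cells without growth and 100% = 10 µM 1-NA-PP1 full growth; higher means more yeast growth rescued from 5-FOA killing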; conditions: S. cerevisiae cbk1-as DSE1-URA3 strain, 5-FOA growth OD615, 2 d; at 50 µM; active compounds read high

Cc1cnn(C(=O)c2ccccc2Br)c1
inactive: growth inhibition [1] 3.79% | growth inhibition [2] -3.8% | viability increase [3] -1.43% | viability [4] 109% | viability [5] 103% | inhibition [6] -0.355% | RAM network inhibition [7] 1.6%

O=C(C1CCN(S(=O)(=O)c2cccc3cccnc23)CC1)N1CCCC1
inactive: growth inhibition [1] 11.8% | growth inhibition [2] 7.97% | viability increase [3] -3.23% | viability [4] 97% | viability [5] 87.9% | inhibition [6] 1.52% | RAM network inhibition [7] 0.06%

COc1ccc(Nc2nnc(Cc3ccccc3)c(=O)[nH]2)c(OC)c1
inactive: growth inhibition [1] -23.5% | growth inhibition [2] -17.1% | viability increase [3] 0.58% | viability [4] 93.5% | viability [5] 92.7% | inhibition [6] 1.52% | RAM network inhibition [7] 3.16%

COc1cc(CCC(=O)N2CCN(c3ccc(N4CCOCC4)nn3)CC2)cc(OC)c1OC
inactive: growth inhibition [1] 7.64% | growth inhibition [2] 14.6% | viability increase [3] -1.86% | viability [4] 106% | viability [5] 112% | inhibition [6] 0.43% | RAM network inhibition [7] 4.7%

CCCCOc1ccccc1C1C(C(=O)OC)=C(C)N(C)C(C)=C1C(=O)OC
inactive: growth inhibition [1] -4.46% | growth inhibition [2] -5.04% | viability increase [3] -3.49% | viability [4] 83.1% | viability [5] 79.8% | inhibition [6] 0.225% | RAM network inhibition [7] 8.12%

COC(=O)C1=C(C)N(Cc2cccnc2)C(=O)C1
inactive: growth inhibition [1] -10.7% | growth inhibition [2] -8.8% | viability increase [3] -1.77% | viability [4] 98.7% | viability [5] 102% | inhibition [6] 2.84% | RAM network inhibition [7] 5.02%

Cc1ccc(-c2nn(-c3ccccc3)cc2C(=O)N2CCOCC2)cc1
inactive: growth inhibition [1] -8.14% | growth inhibition [2] -8.34% | viability increase [3] -2.21% | viability [4] 97.5% | viability [5] 89% | inhibition [6] 0.805% | RAM network inhibition [7] 12.4%

CCN1CCN(CCNC(=O)c2ccc(CS(=O)(=O)c3c(Cl)cccc3Cl)o2)CC1
inactive: growth inhibition [1] 5.83% | growth inhibition [2] 6.53% | viability increase [3] -1.94% | viability [4] 110% | viability [5] 103% | inhibition [6] 2.98% | RAM network inhibition [7] 1.59%

Cc1cc(C(=O)NCC(c2ccco2)N(C)C)no1 (stereo not given)
inactive: growth inhibition [1] -3.54% | growth inhibition [2] -10.7% | viability increase [3] -2.83% | viability [4] 98.1% | viability [5] 99.6% | inhibition [6] 1.4% | RAM network inhibition [7] 8.39%

Cn1c(=O)oc2cc(S(=O)(=O)Nc3cccc(F)c3)ccc21
inactive: growth inhibition [1] -14.2% | growth inhibition [2] -2.1% | viability increase [3] -0.69% | viability [4] 94.3% | viability [5] 89.5% | inhibition [6] 2.04% | RAM network inhibition [7] 5.85%

N#C/C(=C1/CCCCCN1)c1nnc2n1CCCCC2
inactive: growth inhibition [1] -8.48% | growth inhibition [2] 2.4% | viability increase [3] -1.1% | viability [4] 102% | viability [5] 101% | inhibition [6] 0.985% | RAM network inhibition [7] 3.24%

C=CCc1cc(/C=N/n2cnnc2)cc(OCC)c1O
inactive: growth inhibition [1] -10.7% | growth inhibition [2] -1.86% | viability increase [3] -2.46% | viability [4] 102% | viability [5] 94.7% | inhibition [6] 0.925% | RAM network inhibition [7] 0.6%

O=C(NCc1cccnc1)c1nnc(Cc2ccc(F)cc2)o1
inactive: growth inhibition [1] 7.17% | growth inhibition [2] 2.65% | viability increase [3] 2.16% | viability [4] 98.4% | viability [5] 103% | inhibition [6] 0.03% | RAM network inhibition [7] 3.62%

CC1(C)CCCC2=C1CC1C(=O)N(Cc3cccnc3)C(=O)C1C2 (stereo not given)
inactive: growth inhibition [1] -6.32% | growth inhibition [2] -10.3% | viability increase [3] -0.2% | viability [4] 82.2% | viability [5] 86.7% | inhibition [6] 1.11% | RAM network inhibition [7] 4.53%

COc1ccc(C2CC(c3ccc(F)cc3)Nc3nc(N)nn32)cc1 (stereo not given)
inactive: growth inhibition [1] -3.94% | growth inhibition [2] 11.2% | viability increase [3] 0.02% | viability [4] 98.1% | viability [5] 94.4% | inhibition [6] 1% | RAM network inhibition [7] 6.59%
